Key:
[1] = molecular target: Intercellular adhesion molecule (ICAM-1), Integrin alpha-L/beta-2 (Homo sapiens) (UniProt P20701+P05362+P05107); experiment: Inhibition of HL-60 cell adhesion mediated by interaction of LFA-1 and ICAM-1; format: functional, cell-based; design: concentration or dose not given beside the values; settings: concentration not given here
In short: (§1)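 HL60 cells (LFA-1 positive, Mac-1 negative by FACS) were fluorochrome-labeled and added to immunoaffinity-purified recombinant soluble ICAM-1 immobilized on plastic. Incubation was 40 min at 37 °C, and nonadherent cells were washed off. Adherence was read on a fluorescence concentration analyzer. Values are IC50 (μM) or % inhibition at 10 μM, each from one assay run in five replicates.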

[2] = molecular target: T1, Intercellular adhesion molecule (ICAM-1), Integrin alpha-L/beta-2 (Homo sapiens, UniProt P05107+P05362+P20701); experiment: Inhibition of HL-60 cell adhesion to purified ICAM-1 by LFA-1; format: functional, cell-based; in short: as §1
HL-60 [3] = experiment: The concentration of compound required to inhibit 50% interaction (IC50 ) was measured on LFA-1/ICAM-1 mediated cells using cell/cell adherence assay on the HL60/U937 test system; format: functional, cell-based; settings: Homo sapiens
Integrin alpha-M/beta-2 = Integrin alpha-M/beta-2 (Homo sapiens, UniProt P05107+P11215); experiment: Inhibition of neutrophil cell Mac-1 mediated adhesion to purified ICAM-1, no effect up to 20 […]; format: functional, cell-based
[4] = molecular target: T1, Intercellular adhesion molecule (ICAM-1), Integrin alpha-L/beta-2; experiment: Inhibition of LFA-1 mediated HL60 cell adhesion to ICAM-1; format: cell-based, HL-60; in short: as §1
[5] = The inhibitory activity was measured on VLA-4/VCAM-1 mediated cells using cell/cell adherence assay on the Ramos/IL-1beta HUVEC test system; no effect up to 20 pM; format: functional, cell-based; settings: in the assay text read “20 µM” for “20 pM”
In short: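 Cell/cell adhesion used VLA-4-expressing Ramos B lymphoblastoid cells and HUVEC stimulated overnight with IL-1β to express VCAM-1. Adherence was quantified by fluorescence.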

HL-60 [6] = experiment: The inhibitory activity was measured on sLex/E-selectin mediated cells using cell/cell adherence assay on the HL60/IL-1beta HUVEC test system; no effect up to 20 µM; settings: Homo sapiens

T1 sequence (P20701 whole entry): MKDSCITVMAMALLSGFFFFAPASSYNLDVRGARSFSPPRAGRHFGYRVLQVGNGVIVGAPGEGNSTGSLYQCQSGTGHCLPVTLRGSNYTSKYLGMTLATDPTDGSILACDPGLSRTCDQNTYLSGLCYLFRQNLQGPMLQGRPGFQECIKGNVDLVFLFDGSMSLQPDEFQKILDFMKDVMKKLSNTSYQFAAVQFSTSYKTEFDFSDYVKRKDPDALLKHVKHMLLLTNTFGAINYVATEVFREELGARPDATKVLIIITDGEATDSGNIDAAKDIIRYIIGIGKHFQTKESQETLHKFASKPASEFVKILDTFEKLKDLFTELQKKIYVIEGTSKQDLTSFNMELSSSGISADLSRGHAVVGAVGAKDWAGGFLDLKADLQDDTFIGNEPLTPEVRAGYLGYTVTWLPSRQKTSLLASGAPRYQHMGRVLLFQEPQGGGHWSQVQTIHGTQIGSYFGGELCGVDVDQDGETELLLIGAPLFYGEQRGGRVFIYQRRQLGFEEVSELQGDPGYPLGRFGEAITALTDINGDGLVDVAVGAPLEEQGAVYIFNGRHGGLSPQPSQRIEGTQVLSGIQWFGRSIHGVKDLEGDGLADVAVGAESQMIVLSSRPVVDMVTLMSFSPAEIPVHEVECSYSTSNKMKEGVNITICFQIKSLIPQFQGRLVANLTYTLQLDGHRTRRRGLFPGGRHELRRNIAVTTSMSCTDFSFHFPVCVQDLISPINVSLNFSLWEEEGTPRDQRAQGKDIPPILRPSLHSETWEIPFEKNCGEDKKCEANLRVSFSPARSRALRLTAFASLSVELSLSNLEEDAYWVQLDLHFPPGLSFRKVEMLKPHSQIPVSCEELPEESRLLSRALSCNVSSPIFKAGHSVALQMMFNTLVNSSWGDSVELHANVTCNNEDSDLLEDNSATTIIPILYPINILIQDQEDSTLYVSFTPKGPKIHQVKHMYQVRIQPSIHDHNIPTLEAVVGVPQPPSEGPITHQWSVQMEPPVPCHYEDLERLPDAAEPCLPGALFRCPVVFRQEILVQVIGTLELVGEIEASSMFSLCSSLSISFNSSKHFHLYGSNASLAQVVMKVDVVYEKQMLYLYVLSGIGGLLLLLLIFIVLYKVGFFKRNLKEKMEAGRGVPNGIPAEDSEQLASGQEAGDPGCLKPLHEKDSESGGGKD
T1 sequence (P05362 whole entry): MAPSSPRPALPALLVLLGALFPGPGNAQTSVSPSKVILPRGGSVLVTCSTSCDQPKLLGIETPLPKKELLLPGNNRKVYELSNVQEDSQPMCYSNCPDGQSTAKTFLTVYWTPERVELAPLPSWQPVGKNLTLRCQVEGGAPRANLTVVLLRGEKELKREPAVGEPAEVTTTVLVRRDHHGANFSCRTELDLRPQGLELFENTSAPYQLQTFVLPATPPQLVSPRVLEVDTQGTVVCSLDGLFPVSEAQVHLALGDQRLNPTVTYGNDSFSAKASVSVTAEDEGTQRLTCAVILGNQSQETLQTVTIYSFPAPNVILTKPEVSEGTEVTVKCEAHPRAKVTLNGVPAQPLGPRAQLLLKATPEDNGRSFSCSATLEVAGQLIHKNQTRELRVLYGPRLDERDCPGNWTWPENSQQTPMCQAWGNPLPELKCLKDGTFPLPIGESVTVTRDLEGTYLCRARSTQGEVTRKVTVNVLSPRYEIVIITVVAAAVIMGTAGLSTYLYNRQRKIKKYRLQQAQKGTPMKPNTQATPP
T1 sequence (P05107 whole entry): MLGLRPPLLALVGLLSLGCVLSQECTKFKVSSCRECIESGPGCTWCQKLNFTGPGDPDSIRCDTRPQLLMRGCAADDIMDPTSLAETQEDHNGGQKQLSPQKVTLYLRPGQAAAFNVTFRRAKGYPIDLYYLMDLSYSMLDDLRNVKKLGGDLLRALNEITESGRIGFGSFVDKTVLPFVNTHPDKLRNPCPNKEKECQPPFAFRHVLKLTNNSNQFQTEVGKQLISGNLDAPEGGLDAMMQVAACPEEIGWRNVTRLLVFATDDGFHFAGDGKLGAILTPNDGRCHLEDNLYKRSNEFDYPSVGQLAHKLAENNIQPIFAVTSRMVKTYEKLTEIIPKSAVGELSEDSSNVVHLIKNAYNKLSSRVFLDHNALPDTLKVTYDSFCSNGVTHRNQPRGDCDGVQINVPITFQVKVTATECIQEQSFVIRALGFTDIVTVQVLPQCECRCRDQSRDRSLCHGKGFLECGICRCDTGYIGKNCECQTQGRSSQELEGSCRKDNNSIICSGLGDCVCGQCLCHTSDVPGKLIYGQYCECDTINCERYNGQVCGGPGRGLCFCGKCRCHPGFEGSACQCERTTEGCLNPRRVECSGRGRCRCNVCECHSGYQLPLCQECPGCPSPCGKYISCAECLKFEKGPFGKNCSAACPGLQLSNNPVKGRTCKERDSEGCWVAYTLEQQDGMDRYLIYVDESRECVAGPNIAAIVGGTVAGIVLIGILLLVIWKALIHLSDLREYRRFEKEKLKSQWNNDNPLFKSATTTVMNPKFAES
Integrin alpha-M/beta-2, sequence (P05107 23-769 limits assumed, other chains not shown): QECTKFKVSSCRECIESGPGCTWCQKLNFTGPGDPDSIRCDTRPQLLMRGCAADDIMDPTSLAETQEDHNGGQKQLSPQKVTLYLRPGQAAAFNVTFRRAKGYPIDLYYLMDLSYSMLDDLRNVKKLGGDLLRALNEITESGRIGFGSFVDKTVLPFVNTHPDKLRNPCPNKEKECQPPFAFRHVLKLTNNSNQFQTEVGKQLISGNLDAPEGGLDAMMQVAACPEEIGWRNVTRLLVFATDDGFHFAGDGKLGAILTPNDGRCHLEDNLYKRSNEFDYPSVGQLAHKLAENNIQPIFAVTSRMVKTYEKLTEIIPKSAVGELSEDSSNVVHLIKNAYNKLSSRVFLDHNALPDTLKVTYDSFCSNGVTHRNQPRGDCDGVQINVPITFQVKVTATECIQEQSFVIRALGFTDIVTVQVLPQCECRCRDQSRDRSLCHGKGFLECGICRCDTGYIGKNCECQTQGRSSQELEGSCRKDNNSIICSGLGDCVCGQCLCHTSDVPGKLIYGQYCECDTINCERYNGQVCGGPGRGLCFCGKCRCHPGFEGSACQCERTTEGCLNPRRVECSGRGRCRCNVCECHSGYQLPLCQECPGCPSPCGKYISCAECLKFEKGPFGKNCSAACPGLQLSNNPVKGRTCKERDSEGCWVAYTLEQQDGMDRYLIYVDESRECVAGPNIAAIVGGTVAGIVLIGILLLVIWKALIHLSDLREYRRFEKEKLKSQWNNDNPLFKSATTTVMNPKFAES

| inhibition [1] [%] | Compound | other results |
| --- | --- | --- |
| 51 | Cc1c(C(=O)NCCCCO)cnn1-c1nc(-c2cccc(C(F)(F)F)c2)cs1 |  |
| 48 | COCCCNC(=O)c1cnn(-c2nc(-c3cccc(C(F)(F)F)c3)cs2)c1C |  |
| 26 | CCCc1c(C(=O)NCCCO)cnn1-c1nc(-c2cccc(C(F)(F)F)c2)cs1 |  |
|  | CCc1c(C(=O)NCCCO)cnn1-c1nc(-c2cccc(C(F)(F)F)c2)cs1 | IC50 [2]: 3 µM |
| 0 | CCOC(=O)CCCNC(=O)c1cnn(-c2nc(-c3cccc(C(F)(F)F)c3)cs2)c1C |  |
| 34 | CCc1c(C(=O)NCCCn2ccnc2)cnn1-c1nc(-c2cccc(C(F)(F)F)c2)cs1 |  |
| 5 | O=C(NCCCO)c1cnn(-c2nc(-c3cccc(C(F)(F)F)c3)cs2)c1C(F)(F)F |  |
| 10 | CCc1c(C(=O)NCCCN2CCCC2=O)cnn1-c1nc(-c2cccc(C(F)(F)F)c2)cs1 |  |
| 5 | Cc1c(C(=O)NCCCO)cnn1-c1nc(-c2ccccc2)cs1 |  |
|  | Cc1c(C(=O)NCCCO)cnn1-c1nc(-c2cccc(C(F)(F)F)c2)cs1 | IC50 (HL-60 [3]): 5 µM; IC50 [2]: 5 µM; IC50 (Integrin alpha-M/beta-2): No effect; IC50 [4]: 5 µM; IC50 [5]: No effect; IC50 (HL-60 [6]): No effect |
| 0 | COc1cc(-c2csc(-n3ncc(C(=O)NCCCO)c3C)n2)cc(OC)c1OC |  |
| 25 | Cc1c(C(=O)OCCCO)cnn1-c1nc(-c2cccc(C(F)(F)F)c2)cs1 |  |
| 20 | Cc1c(C(=O)NCCCO)cnn1-c1nc(-c2cccc(Cl)c2)cs1 |  |
| 7 | Cc1ccc(-c2csc(-n3ncc(C(=O)NCCCO)c3C)n2)cc1 |  |
| 0 | Cc1c(C(=O)NCCCCCO)cnn1-c1nc(-c2cccc(C(F)(F)F)c2)cs1 |  |
